For this test, the target named is Serotonin 3 (5-HT3) receptor (Rattus norvegicus) (UniProt P35563+Q9JJ16). Nature of the test: In vivo 5-hydroxytryptamine 3 receptor (5-HT 3 receptor) antagonistic activity expressed as ability to inhibit Bezold-Jarich reflex evoked by 5-HT in rats. Format: functional, organism-based. In a few lines:
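Male rats (260-290 g) anesthetized with urethane (1.25 g/kg ip), with blood pressure and heart rate recorded. A submaximal 5-HT dose (6 µg/kg iv) was given repeatedly, and the heart-rate change was quantified. Compound was given iv before 5-HT. ID50 is the dose reducing the 5-HT-evoked response to 50% of the control response.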

From ChEMBL document CHEMBL1124839, “5-Hydroxytryptamine (5-HT3) receptor antagonists. 3. Ortho-substituted phenylureas” (J Med Chem, 1990) come the findings set out here.

Take `CCCOc1ccccc1NC(=O)NC1CC2CCC(C1)N2C` (configuration not stated): the ID50 turned out to be 9.8 µg/kg. Molecule `CN1C2CCC1CC(NC(=O)Nc1ccccc1OCc1ccccc1)C2` (configuration not stated) displayed an ID50 of 5.2 µg/kg. Next, `COc1ccc(F)cc1NC(=O)NC1CC2CCC(C1)N2C` (configuration not stated): 7 µg/kg.

In the case of `COc1ccc(OC)c(NC(=O)NC2CC3CCC(C2)N3C)c1` (configuration not stated), the ID50 was > 10 µg/kg. Next, `CN1C2CCC1CC(NC(=O)Nc1ccccc1OC(C)(C)C)C2` (configuration not stated): > 10 µg/kg; `CN1C2CCC1CC(NC(=O)Nc1ccccc1S(=O)(=O)N(C)C)C2` (configuration not stated): 2.2 µg/kg; `COCc1ccccc1NC(=O)NC1CC2CCC(C1)N2C` (configuration not stated): 13.4 µg/kg. For `CCOC(=O)c1ccccc1NC(=O)NC1CC2CCC(C1)N2C` (configuration not stated) the value was 5.2 µg/kg; for `COc1ccc(O)cc1NC(=O)NC1CC2CCC(C1)N2C` (configuration not stated), > 10 µg/kg; for `CCOc1ccccc1NC(=O)NC1CC2CCC(C1)N2C` (configuration not stated), 3.1 µg/kg. For `CSc1ccccc1NC(=O)NC1CC2CCC(C1)N2C` (configuration not stated) the value was 12.7 µg/kg; for `COc1ccccc1NC(=O)NC1CC2CCC(C1)N2C` (configuration not stated), 2.5 µg/kg; for `COc1ccccc1NC(=O)NC1CC2CCCC(C1)N2C` (stereo in doubt; 11c), > 100 µg/kg.

For `COc1ccc([N+](=O)[O-])cc1NC(=O)NC1CC2CCC(C1)N2C` (configuration not stated), the ID50 is > 10 µg/kg. For `CN1C2CCC1CC(NC(=O)Nc1ccccc1O)C2` (configuration not stated) the value was 11.6 µg/kg; for `COc1ccc(C)cc1NC(=O)NC1CC2CCC(C1)N2C` (configuration not stated), > 10 µg/kg. For `CCC(C)Oc1ccccc1NC(=O)NC1CC2CCC(C1)N2C` (configuration not stated) the value was 2.7 µg/kg. Next, `CC(C)Oc1ccccc1NC(=O)NC1CC2CCC(C1)N2C` (configuration not stated): 4.2 µg/kg; `COc1ccccc1NC(=O)OC1CC2CCC(C1)N2C` (configuration not stated): 2.4 µg/kg. The molecule `CCCCOc1ccccc1NC(=O)NC1CC2CCC(C1)N2C` (configuration not stated) registered an ID50 of 8.3 µg/kg.

`COC(=O)c1ccccc1NC(=O)NC1CC2CCC(C1)N2C` (configuration not stated) gave an ID50 of 2.1 µg/kg.

In the case of `COc1ccc(NC(=O)NC2CC3CCC(C2)N3C)c(OC)c1` (configuration not stated), the ID50 is > 10 µg/kg. The molecule `C=CCOc1ccccc1NC(=O)NC1CC2CCC(C1)N2C` (configuration not stated) showed an ID50 of 2.6 µg/kg.

`COc1cc(F)ccc1NC(=O)NC1CC2CCC(C1)N2C` (configuration not stated): the ID50 is > 10 µg/kg. For `CN1C2CCC1CC(NC(=O)Nc1ccccc1Oc1ccccc1)C2` (configuration not stated) the value was 5.4 µg/kg; for `CN(C)C(=O)c1ccccc1NC(=O)NC1CC2CCC(C1)N2C` (configuration not stated), > 10 µg/kg; for `COc1ccccc1NC(=O)NC1CC2CCCC(C1)N2C` (stereo in doubt; 6c), 7.5 µg/kg.
